Laboratory results taken from ChEMBL document CHEMBL1152689, “Synthesis, tautomerism, and antimicrobial, anti-HCV, anti-SSPE, antioxidant, and antitumor activities of arylazobenzosuberones” (Bioorg Med Chem, 2009).
In brackets after ≈: the same amount, converted by molar mass. Activity calls are given as the source filed them. The calls are words filed in the database; no cut-off is given here.

Key:
Hepatitis C virus = experiment: Antiviral activity against HCV by cell based replicon assay; format: functional, Hepacivirus hominis
Procedure, shortened: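 HCV replicon cells plated at 1×10^4 per well. Next day incubated at 37 °C with serially diluted compound in DMEM with 2% FBS and 0.5% DMSO. HCV RNA copy number measured by quantitative RT-PCR on total cellular RNA. Each point is the average of five replicates. Cytotoxicity measured by MTS in parallel.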

Measles morbillivirus = experiment: Antiviral activity against Measles virus infected in intracranially dosed hamster assessed as inhibition of subacute sclerosing panencephalitis; format: functional
Procedure, shortened: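 Hamsters under ether anesthesia injected intracranially, into the subarachnoid space at 2 mm depth, at 5, 10 and 20 mg/kg/day for 10 days. Four animals per group sacrificed on days 1–20. Brains homogenized in PBS and centrifuged, supernatant deproteinized with ethanol, then MIC in brain tissue determined by HPLC and bioassay.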

[1] = biological target: DNA topoisomerase 2-alpha (Mus musculus) (UniProt Q01320); experiment: Inhibition of topoisomerase 2 from mouse P388 cells assessed as relaxation of pBR322 DNA by agarose gel electrophoresis relative to etoposide; format: cell-based
DNA topoisomerase 2-alpha (Mus musculus), sequence (Q01320 whole entry): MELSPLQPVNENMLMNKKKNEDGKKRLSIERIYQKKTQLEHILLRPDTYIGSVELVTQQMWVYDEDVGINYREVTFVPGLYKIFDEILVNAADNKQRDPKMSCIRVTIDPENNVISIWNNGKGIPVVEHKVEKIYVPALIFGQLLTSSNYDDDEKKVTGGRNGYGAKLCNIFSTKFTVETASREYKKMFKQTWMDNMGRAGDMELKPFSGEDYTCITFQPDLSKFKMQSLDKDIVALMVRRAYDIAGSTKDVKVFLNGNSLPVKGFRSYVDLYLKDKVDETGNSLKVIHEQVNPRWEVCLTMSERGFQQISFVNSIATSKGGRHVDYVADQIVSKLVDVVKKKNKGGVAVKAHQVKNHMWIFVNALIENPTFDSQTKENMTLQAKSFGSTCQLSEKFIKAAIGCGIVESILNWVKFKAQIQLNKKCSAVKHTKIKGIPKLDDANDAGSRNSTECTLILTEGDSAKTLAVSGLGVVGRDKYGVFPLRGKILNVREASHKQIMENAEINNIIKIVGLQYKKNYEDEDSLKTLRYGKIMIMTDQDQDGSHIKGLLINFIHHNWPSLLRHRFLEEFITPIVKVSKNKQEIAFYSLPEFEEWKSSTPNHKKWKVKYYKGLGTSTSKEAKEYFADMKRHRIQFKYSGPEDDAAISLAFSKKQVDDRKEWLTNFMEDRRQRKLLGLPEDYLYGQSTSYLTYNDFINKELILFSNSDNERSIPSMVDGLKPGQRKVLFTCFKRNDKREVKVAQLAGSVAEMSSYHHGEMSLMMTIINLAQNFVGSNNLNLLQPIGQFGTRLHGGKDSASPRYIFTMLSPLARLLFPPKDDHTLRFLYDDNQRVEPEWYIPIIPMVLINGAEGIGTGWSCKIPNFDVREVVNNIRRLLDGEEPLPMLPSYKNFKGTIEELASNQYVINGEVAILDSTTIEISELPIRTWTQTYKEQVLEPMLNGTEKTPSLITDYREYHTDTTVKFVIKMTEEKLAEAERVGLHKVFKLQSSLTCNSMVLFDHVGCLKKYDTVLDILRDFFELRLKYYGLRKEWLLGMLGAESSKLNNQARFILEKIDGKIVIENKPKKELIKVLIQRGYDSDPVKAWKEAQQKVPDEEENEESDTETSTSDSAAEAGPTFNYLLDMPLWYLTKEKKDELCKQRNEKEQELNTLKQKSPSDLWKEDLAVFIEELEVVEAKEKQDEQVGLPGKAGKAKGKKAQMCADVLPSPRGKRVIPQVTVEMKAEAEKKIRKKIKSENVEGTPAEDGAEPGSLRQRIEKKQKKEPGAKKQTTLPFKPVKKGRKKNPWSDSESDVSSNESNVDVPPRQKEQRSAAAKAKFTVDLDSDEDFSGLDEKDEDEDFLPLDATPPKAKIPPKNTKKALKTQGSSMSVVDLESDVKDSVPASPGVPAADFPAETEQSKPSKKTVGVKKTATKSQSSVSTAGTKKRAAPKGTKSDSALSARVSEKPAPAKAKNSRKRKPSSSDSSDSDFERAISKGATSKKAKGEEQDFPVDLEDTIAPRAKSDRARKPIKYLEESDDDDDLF
Procedure, shortened: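 Topoisomerase II purified from P388 cells. One unit relaxes 0.125 µg supercoiled pBR322 DNA, incubated with or without inhibitor at 30 °C for 1 h in 50 mM Tris-HCl pH 8.0, 100 mM KCl, 10 mM MgCl2, 0.5 mM DTT, 1 mM ATP and 30 µg/ml BSA. Products run on 0.7% agarose in TBE, stained with ethidium bromide and imaged under UV.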

[2] = Antioxidant activity assessed as inhibition of peroxynitrite-mediated 3-nitrotyrosine formation by HPLC; format: functional
Procedure, shortened: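 Tyrosine and peroxynitrite, each 100 µM, reacted with compound at 0–300 µM in 100 mM phosphate buffer pH 7.4 at 37 °C for 15 min. Peroxynitrite made from acidified H2O2 plus KNO2, quenched with NaOH, and kept on ice no longer than 30 min before use.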

[3] = biological target: T1, DNA topoisomerase 1 (Homo sapiens) (UniProt P11387); experiment: Inhibition of topoisomerase 1 relative to etoposide
T1 sequence (whole entry): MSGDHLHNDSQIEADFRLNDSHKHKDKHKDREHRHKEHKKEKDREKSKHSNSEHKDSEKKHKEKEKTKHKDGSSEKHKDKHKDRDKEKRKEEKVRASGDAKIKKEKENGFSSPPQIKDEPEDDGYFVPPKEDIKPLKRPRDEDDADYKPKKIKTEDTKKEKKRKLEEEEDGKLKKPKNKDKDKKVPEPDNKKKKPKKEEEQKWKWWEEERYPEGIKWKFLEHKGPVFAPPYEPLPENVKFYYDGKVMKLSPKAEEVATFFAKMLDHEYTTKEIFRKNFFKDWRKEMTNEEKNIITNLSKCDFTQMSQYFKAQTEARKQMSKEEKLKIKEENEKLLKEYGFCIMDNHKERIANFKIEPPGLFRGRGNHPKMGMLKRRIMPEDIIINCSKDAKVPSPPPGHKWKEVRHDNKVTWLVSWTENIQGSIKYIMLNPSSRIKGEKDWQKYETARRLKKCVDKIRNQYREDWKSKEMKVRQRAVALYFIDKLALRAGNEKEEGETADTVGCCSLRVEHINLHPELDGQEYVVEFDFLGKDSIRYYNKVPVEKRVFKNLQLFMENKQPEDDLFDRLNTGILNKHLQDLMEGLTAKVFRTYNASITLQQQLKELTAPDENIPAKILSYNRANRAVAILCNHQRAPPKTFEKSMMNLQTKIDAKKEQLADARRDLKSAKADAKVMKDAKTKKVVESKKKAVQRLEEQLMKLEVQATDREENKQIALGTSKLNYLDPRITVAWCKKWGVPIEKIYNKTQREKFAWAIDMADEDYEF

MC-38 = experiment: Antitumor activity against mouse Colon 38 cells implanted in iv dosed C57BL/6 mouse administered as single dose; format: functional, organism-based
Procedure, shortened: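 Female C57BL/6 mice, 6 weeks old, given about 30 mg Colon 38 tumor tissue s.c. in the flank. Randomized into groups of n = 5 when tumors reached about 300 mm3 (day 1). Compound in 5% glucose given as a single iv tail-vein dose on day 1; controls received 5% glucose. Tumor volume = (length × width²)/2 and body weight tracked.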

[4] = tested on: Syncephalastrum racemosum; experiment: Antimicrobial activity against Syncephalastrum racemosum at 5 ug/mL by agar diffusion method; format: functional; conditions: read-out: IZ
Candida albicans [5] = experiment: Antimicrobial activity against Candida albicans at 1.25 ug/mL by agar diffusion method; format: functional; conditions: read-out: IZ
Escherichia coli [6] = experiment: Antimicrobial activity against Escherichia coli at 1.25 ug/mL by agar diffusion method; format: functional; conditions: read-out: IZ
Aspergillus fumigatus [7] = experiment: Antimicrobial activity against Aspergillus fumigatus at 2.5 ug/mL by agar diffusion method; format: functional; conditions: read-out: IZ
Aspergillus fumigatus [8] = experiment: Antimicrobial activity against Aspergillus fumigatus at 1.25 ug/mL by agar diffusion method; format: functional; conditions: read-out: IZ
Staphylococcus aureus [9] = experiment: Antimicrobial activity against Staphylococcus aureus at 5 ug/mL by agar diffusion method; format: functional; conditions: read-out: IZ
Escherichia coli [10] = experiment: Antimicrobial activity against Escherichia coli at 5 ug/mL by agar diffusion method; format: functional; conditions: read-out: IZ
Aspergillus fumigatus [11] = experiment: Antimicrobial activity against Aspergillus fumigatus at 5 ug/mL by agar diffusion method; format: functional; conditions: read-out: IZ
Bacillus subtilis [12] = experiment: Antimicrobial activity against Bacillus subtilis at 5 ug/mL by agar diffusion method; format: functional; conditions: read-out: IZ
Penicillium italicum [13] = experiment: Antimicrobial activity against Penicillium italicum at 2.5 ug/mL by agar diffusion method; format: functional; conditions: read-out: IZ
Candida albicans [14] = experiment: Antimicrobial activity against Candida albicans at 2.5 ug/mL by agar diffusion method; format: functional; conditions: read-out: IZ
Staphylococcus aureus [15] = experiment: Antimicrobial activity against Staphylococcus aureus at 2.5 ug/mL by agar diffusion method; format: functional; conditions: read-out: IZ
Bacillus subtilis [16] = experiment: Antimicrobial activity against Bacillus subtilis at 1.25 ug/mL by agar diffusion method; format: functional; conditions: read-out: IZ
[17] = tested on: Syncephalastrum racemosum; experiment: Antimicrobial activity against Syncephalastrum racemosum at 1.25 ug/mL by agar diffusion method; format: functional; conditions: read-out: IZ
Candida albicans [18] = experiment: Antimicrobial activity against Candida albicans at 5 ug/mL by agar diffusion method; format: functional; conditions: read-out: IZ
Pseudomonas aeruginosa [19] = experiment: Antimicrobial activity against Pseudomonas aeruginosa at 2.5 ug/mL by agar diffusion method; format: functional; conditions: read-out: IZ
Pseudomonas aeruginosa [20] = experiment: Antimicrobial activity against Pseudomonas aeruginosa at 1.25 ug/mL by agar diffusion method; format: functional; conditions: read-out: IZ
Penicillium italicum [21] = experiment: Antimicrobial activity against Penicillium italicum at 1.25 ug/mL by agar diffusion method; format: functional; conditions: read-out: IZ
Escherichia coli [22] = experiment: Antimicrobial activity against Escherichia coli at 2.5 ug/mL by agar diffusion method; format: functional; conditions: read-out: IZ
Penicillium italicum [23] = experiment: Antimicrobial activity against Penicillium italicum at 5 ug/mL by agar diffusion method; format: functional; conditions: read-out: IZ
[24] = tested on: Syncephalastrum racemosum; experiment: Antimicrobial activity against Syncephalastrum racemosum at 2.5 ug/mL by agar diffusion method; format: functional; conditions: read-out: IZ
Pseudomonas aeruginosa [25] = experiment: Antimicrobial activity against Pseudomonas aeruginosa at 5 ug/mL by agar diffusion method; format: functional; conditions: read-out: IZ
Bacillus subtilis [26] = experiment: Antimicrobial activity against Bacillus subtilis at 2.5 ug/mL by agar diffusion method; format: functional; conditions: read-out: IZ
Staphylococcus aureus [27] = experiment: Antimicrobial activity against Staphylococcus aureus at 1.25 ug/mL by agar diffusion method; format: functional; conditions: read-out: IZ
[28] = tested on: Radical scavenging activity; experiment: Antioxidant activity assessed as DPPH free radical scavenging activity by measuring reduction in DPPH absorbance by ELISA relative to untreated control; format: functional; set-up: concentration or dose not given beside the values
Procedure, shortened: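 Test compounds dissolved in DMSO, ascorbic acid standard in water, both serially diluted. 10 µl sample added to 90 µl of 100 µM DPPH in methanol and kept in the dark at 37 °C for 30 min. Absorbance read at 515 nm. Blank is DMSO plus DPPH. % reduction = (A_B − A_A)/A_B × 100. Run in triplicate.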

Structure (SMILES)	MIC (Hepatitis C virus)	MIC (Measles morbillivirus)	Ratio [1]	IC50 [2]	Ratio [3]	Activity (MC-38)	zone of inhibition at 5 µg/mL [4]	zone of inhibition at 1.25 µg/mL (Candida albicans [5])	zone of inhibition at 1.25 µg/mL (Escherichia coli [6])	zone of inhibition at 2.5 µg/mL (Aspergillus fumigatus [7])	zone of inhibition at 1.25 µg/mL (Aspergillus fumigatus [8])	zone of inhibition at 5 µg/mL (Staphylococcus aureus [9])	zone of inhibition at 5 µg/mL (Escherichia coli [10])	zone of inhibition at 5 µg/mL (Aspergillus fumigatus [11])	zone of inhibition at 5 µg/mL (Bacillus subtilis [12])	zone of inhibition at 2.5 µg/mL (Penicillium italicum [13])	zone of inhibition at 2.5 µg/mL (Candida albicans [14])	zone of inhibition at 2.5 µg/mL (Staphylococcus aureus [15])	zone of inhibition at 1.25 µg/mL (Bacillus subtilis [16])	zone of inhibition at 1.25 µg/mL [17]	other results
NC(=O)c1ncn([C@@H]2O[C@H](CO)[C@@H](O)[C@H]2O)n1 [RIBAVIRIN]	16.1 µg/mL (≈ 66.1 µM)	77.9 µg/mL (≈ 319 µM)	–	–	–	–	–	–	–	–	–	–	–	–	–	–	–	–	–	–	–
O=C1/C(=N/Nc2ccccc2)CCCc2ccccc21	1.07 µg/mL (≈ 4.05 µM)	6.12 µg/mL (≈ 23.2 µM)	4.4	56 µM	4.3	Active	–	–	–	–	–	–	–	–	–	–	–	–	–	–	–
c1ccc2c(c1)CCCc1nnc3nncn3c1-2	–	–	–	–	–	–	18 mm	0 mm	0 mm	0 mm	0 mm	14 mm	9 mm	10 mm	16 mm	0 mm	4 mm	8 mm	4 mm	0 mm	zone of inhibition at 5 µg/mL (Candida albicans [18]): 9 mm; zone of inhibition at 2.5 µg/mL (Pseudomonas aeruginosa [19]): 0 mm; zone of inhibition at 1.25 µg/mL (Pseudomonas aeruginosa [20]): 0 mm; zone of inhibition at 1.25 µg/mL (Penicillium italicum [21]): 0 mm; zone of inhibition at 2.5 µg/mL (Escherichia coli [22]): 0 mm; zone of inhibition at 5 µg/mL (Penicillium italicum [23]): 8 mm; zone of inhibition at 2.5 µg/mL [24]: 9 mm; zone of inhibition at 5 µg/mL (Pseudomonas aeruginosa [25]): 0 mm; zone of inhibition at 2.5 µg/mL (Bacillus subtilis [26]): 7 mm; zone of inhibition at 1.25 µg/mL (Staphylococcus aureus [27]): 5 mm
O=C1/C(=N/Nc2cccc([N+](=O)[O-])c2)CCCc2ccccc21	1.04 µg/mL (≈ 3.37 µM)	6.11 µg/mL (≈ 19.8 µM)	4.53	56 µM	4.5	Active	19 mm	5 mm	0 mm	11 mm	8 mm	10 mm	12 mm	20 mm	19 mm	0 mm	8 mm	6 mm	8 mm	9 mm	Activity [28]: 81.1%; zone of inhibition at 5 µg/mL (Candida albicans [18]): 15 mm; zone of inhibition at 2.5 µg/mL (Pseudomonas aeruginosa [19]): 0 mm; zone of inhibition at 1.25 µg/mL (Pseudomonas aeruginosa [20]): 0 mm; zone of inhibition at 1.25 µg/mL (Penicillium italicum [21]): 0 mm; zone of inhibition at 2.5 µg/mL (Escherichia coli [22]): 5 mm; zone of inhibition at 5 µg/mL (Penicillium italicum [23]): 0 mm; zone of inhibition at 2.5 µg/mL [24]: 12 mm; zone of inhibition at 5 µg/mL (Pseudomonas aeruginosa [25]): 0 mm; zone of inhibition at 2.5 µg/mL (Bacillus subtilis [26]): 13 mm; zone of inhibition at 1.25 µg/mL (Staphylococcus aureus [27]): 0 mm
O=C1O[C@H]([C@@H](O)CO)C(O)=C1O	–	–	–	–	–	–	–	–	–	–	–	–	–	–	–	–	–	–	–	–	Activity [28]: 79%
Cc1c(C)c2c(c(C)c1O)CCC(C)(C(=O)O)O2 (stereo unspecified) [TROLOX]	–	–	–	58.4 µM	–	–	–	–	–	–	–	–	–	–	–	–	–	–	–	–	–
CN(C/C=C/C#CC(C)(C)C)Cc1cccc2ccccc12 [TERBINAFINE]	–	–	–	–	–	–	21 mm	6 mm	13 mm	18 mm	11 mm	15 mm	27 mm	24 mm	22 mm	9 mm	10 mm	6 mm	11 mm	9 mm	zone of inhibition at 5 µg/mL (Candida albicans [18]): 19 mm; zone of inhibition at 2.5 µg/mL (Pseudomonas aeruginosa [19]): 5 mm; zone of inhibition at 1.25 µg/mL (Pseudomonas aeruginosa [20]): 0 mm; zone of inhibition at 1.25 µg/mL (Penicillium italicum [21]): 4 mm; zone of inhibition at 2.5 µg/mL (Escherichia coli [22]): 20 mm; zone of inhibition at 5 µg/mL (Penicillium italicum [23]): 19 mm; zone of inhibition at 2.5 µg/mL [24]: 13 mm; zone of inhibition at 5 µg/mL (Pseudomonas aeruginosa [25]): 11 mm; zone of inhibition at 2.5 µg/mL (Bacillus subtilis [26]): 18 mm; zone of inhibition at 1.25 µg/mL (Staphylococcus aureus [27]): 4 mm
COc1ccc(N/N=C2\CCCc3ccccc3C2=O)cc1	1.01 µg/mL (≈ 3.43 µM)	6.01 µg/mL (≈ 20.4 µM)	4.9	54.2 µM	4.8	Active	–	–	–	–	–	–	–	–	–	–	–	–	–	–	Activity [28]: 83.9%
